Source: ChEMBL document CHEMBL6134855, “Peptidomimetics Activating the Proteasome: A New Perspective for Parkinson's Treatment” (J Med Chem, 2025)
Active and inactive are the calls of the source. No cut-off for these calls is given here. Where a SMILES comes first, the peptide text is derived from it. [ ]: non-standard residue; d: D form. NMeR = CN[C@@H](CCCNC(=N)N)C(=O)O; NMeS = CN[C@@H](CO)C(=O)O

Legend:
[1] = Proteolytic stability of compound in human plasma assessed as protease-mediated degradation by measuring compound remaining at 200 uM incubated for 30 mins by UHPLC analysis; format: ADME, cell-free; conditions: read-out: Stability
Procedure, shortened: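 Compound (200 μM final, dissolved in water) incubated in human serum at 37 °C for 30 min. Samples every 5 min quenched 1:1 with 6% TCA and centrifuged. Supernatant analysed by UHPLC (UV 223 nm) for intact compound; cleavage sites identified by MS.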

[2] = tested on: HEK-293T; test: Cytotoxicity in HEK293T cells assessed as cell viability at 1 to 10 uM incubated for 24 hrs by MTT assay relative to control; format: toxicity, cell-based; conditions: human, dose 1-10 µM
Procedure, shortened: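 HEK293T cells grown 2 days, then medium replaced with compound at 1, 10, 25, 50 or 100 μM for 24 h. MTT added, formazan dissolved in DMSO, absorbance read at 570 nm. Mean of three biological replicates vs control, one-way ANOVA.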

[3] = tested on: HEK-293T; test: Cytotoxicity against HEK293T cells assessed as cell viability at 10 uM measured after 3 hrs by Hoechst 33342 staining based analysis; format: toxicity; conditions: human
Procedure, shortened: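 HEK293T cells in DMEM/10% FBS, seeded 3 × 10^4 per well and grown 48 h, then given 10 μM NBD-labelled modulators for 3 h. Hoechst 33342 added for the final 30 min. Cells washed with PBS and imaged by fluorescence microscopy (NBD and Hoechst channels). Three independent replicates.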

[4] = molecular target: T1, 20S proteasome (Homo sapiens) (UniProt P49721+P20618+P28074+P28062+P28065+P28072+P25786+P25787+P25788+P25789+P28066+P60900+O14818+Q8TAA3+P40306+A5LHX3+P49720+P28070+Q99436); test: Activation of human 20S proteasome assessed as alpha-synuclein degradation by measuring residual activity at 10 uM by SDS-PAGE analysis relative to control; format: protein-complex assay; conditions: filed as activator, time 1.5 hrs
[5] = molecular target: T1, 20S proteasome (Homo sapiens); test: Activation of human 20S proteasome assessed as tau degradation at 10 uM by SDS-PAGE analysis relative to control; format: protein-complex assay; conditions: filed as activator, time 1.5 hrs
[6] = tested on: Primary cortical neuron; test: Activation of 20S proteasome in mouse Primary cortical neuron cells assessed as reduction in alpha-synuclein level at 2.5 uM incubated for 7 days; format: cell-based; conditions: filed as activator, time 7.0 day
Procedure, shortened: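 E16–E17 CD1 mouse cortical neurons cultured in Neurobasal A with B-27 and GlutaMAX. Treated at DIV7 with 2.5 μM activator for 7 days; lysed at DIV14, protein by BCA. α-Synuclein quantified by Simple Western Jess automated immunoblot with total-protein normalization. n = 3 biological replicates.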

[7] = Permeability of compound in PBS incubated for 22 hrs by PAMPA-BBB assay; format: ADME
Procedure, shortened: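 PAMPA-BBB with a 2% porcine brain lipid membrane. Compounds were diluted from 10 mM aqueous stocks to 500 μM in 0.1 M PBS containing 5% DMSO and incubated 22 h at 37 °C with shaking at 250 rpm. Read-out was fluorescence after reaction with 0.02% fluorescamine (absorbance at 290 nm for propranolol). Pe calculated as linear permeation velocity. Three biological replicates.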

[8] = tested on: Hippocampal neuron; test: Neuroprotective activity in mouse Hippocampal neuron cells assessed as increase in cell number at 0.5 to 5 uM pretreated with preformed fibrils followed by compound treatment measured after 7 days by DAPI staining/NeuN protein immunostaining analysis; format: functional, cell-based; conditions: dose 0.5-5 µM, time 7.0 day
[9] = tested on: Hippocampal neuron; test: Neuroprotective activity in mouse Hippocampal neuron cells assessed as decrease in Lewy body-like aggregates at 0.5 to 2.5 uM pretreated with alpha-synuclein followed by compound addition measured after 7 days by immunostaining analysis; format: functional, cell-based; conditions: dose 0.5-2.5 µM, time 7.0 day
Procedure, shortened: (§1)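 E16.0 mouse hippocampal neurons, 25,000 per well, poly-L-lysine coated, Neurobasal/B27. Day 8: sonicated mouse α-synuclein PFFs added (2.5 μg/mL final; PBS for controls). Modulator (0.5 or 2.5 μM) added 1 h later. Day 15: PFA fixation; immunostaining for pS129-αsyn and NeuN plus DAPI; automated imaging. 3 biological, 9–11 technical replicates.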

[10] = molecular target: T1, 20S proteasome (Homo sapiens); test: Activation of 20S proteasome chymotrypsin-like activity in HEK293T cell lysate using Suc-LLVY-AMC as substrate assessed as fold increase in activity at 5 uM by fluorescence based analysis relative to control; format: subcellular; conditions: filed as activator
Procedure, shortened: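 Chymotrypsin-like activity read with Suc-LLVY-AMC. 1 μM bortezomib as negative control. Fold activity vs vehicle control; at least three independent replicates, one-way ANOVA with Tukey.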

[11] = molecular target: T1, 20S proteasome (Homo sapiens); test: Activation of human erythrocyte-derived 20S proteasome chymotrypsin-like activity using Suc-LLVY-AMC as substrate assessed as fold increase in activity at 1 uM measured every two mins for 60 mins by fluorescence based analysis relative to control; conditions: filed as activator
Procedure, shortened: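 h20S proteasome 0.002 mg/mL (2.8 nM) in 50 mM Tris/HCl pH 8.0, 2% DMSO final. Suc-LLVY-AMC 100 μM final. Modulators 1.0–50 μM (TAT/6R constructs 0.5–10 μM). AMC fluorescence ex 380/em 460 nm read every 2 min for 60 min at 37 °C. Activity relative to DMSO-treated latent proteasome (100%); ≥3 replicates.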

[12] = tested on: Hippocampal neuron; test: Neuroprotective activity in mouse Hippocampal neuron cells assessed as neuron viability at 0.5 to 2.5 uM pretreated with alpha-synuclein followed by compound addition measured after 7 days by immunostaining analysis; format: functional, cell-based; conditions: dose 0.5-2.5 µM, time 7.0 day; procedure, shortened: as §1
[13] = molecular target: T1, 20S proteasome (Homo sapiens); test: Activation of human erythrocyte-derived 20S proteasome trypsin-like activity using Boc-LRR-AMC as substrate at 0.5 to 10 uM measured every two mins for 60 mins by fluorescence based analysis; conditions: filed as activator, dose 0.5-10 µM
[14] = Cytotoxicity in HEK293T cells assessed as cell viability at 100 uM incubated for 24 hrs by MTT assay relative to control; format: toxicity, cell-based, HEK-293T; conditions: human, read-out: Activity
Procedure, shortened: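 HEK293T cells grown in complete medium for 2 days, then the medium was replaced with compound at 1, 10, 25, 50 or 100 μM for 24 h. MTT was added, formazan dissolved in DMSO, and absorbance read at 570 nm. Mean of three biological replicates, compared with untreated control.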

[15] = tested on: Hippocampal neuron; test: Activation of 20S proteasome in mouse Hippocampal neuron cells assessed as reduction in alpha-synuclein aggregation measured after 7 days by DAPI staining based immunofluorescence analysis; format: cell-based; conditions: filed as activator, dose 0.5-5 µM, time 7.0 day
[16] = molecular target: T1, 20S proteasome (Homo sapiens); test: Activation of human erythrocyte-derived 20S proteasome using Dabcyl-EDANS as FRET-type substrate at 1.0 to 50 uM measured every two mins for 60 mins by fluorescence based analysis; format: cell-based; conditions: filed as activator, dose 1-50 µM
Procedure, shortened: (§2)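 Latent human 20S proteasome (0.002 mg/mL, 2.8 nM) in 50 mM Tris/HCl pH 8.0 with 2% DMSO. AMC substrates at 100 μM final (ex 380/em 460 nm); Dabcyl-EDANS at 15 μM final (ex 335/em 493 nm). Modulators at 1.0–50 μM; TAT- or 6R-containing constructs at 0.5–10 μM. Read every 2 min for 60 min at 37 °C. Activity relative to DMSO-treated proteasome (100%). ≥3 independent replicates.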

[17] = molecular target: T1, 20S proteasome (Homo sapiens); test: Activation of human erythrocyte-derived 20S proteasome chymotrypsin-like activity using Suc-LLVY-AMC as substrate at 1.0 to 50 uM measured every two mins for 60 mins by fluorescence based analysis; conditions: filed as activator, dose 1-50 µM
[18] = molecular target: T1, 20S proteasome (Homo sapiens); test: Activation of human erythrocyte-derived 20S proteasome using Dabcyl-EDANS as FRET-type substrate at higher concentration measured every two mins for 60 mins by fluorescence based analysis; format: cell-based; conditions: filed as activator; procedure, shortened: as §2
[19] = molecular target: T1, 20S proteasome (Homo sapiens); test: Activation of human erythrocyte-derived 20S proteasome trypsin-like activity using Boc-LRR-AMC as substrate at 1.0 to 50 uM measured every two mins for 60 mins by fluorescence based analysis; conditions: dose 1-50 µM
[20] = molecular target: T1, 20S proteasome (Homo sapiens); test: Activation of human erythrocyte-derived 20S proteasome caspase-like activity using Z-LLE-AMC as substrate at 1.0 to 50 uM measured every two mins for 60 mins by fluorescence based analysis; conditions: filed as activator, dose 1-50 µM; procedure, shortened: as §2
[21] = Effect on secondary structure of drug in water at 2 mg/ml assessed as alpha-helical conformation by CD analysis; format: physicochemical; conditions: buffer

## C[C@@H](O)[C@H](NC(=O)[C@H](Cc1ccccc1)NC(=O)[C@H](Cc1ccc(O)cc1)NC(=O)CN(CCCCN)C(=O)[C@H](CCCNC(=N)N)NC(=O)[C@H](CCCNC(=N)N)NC(=O)[C@H](CCCNC(=N)N)NC(=O)[C@H](CCC(N)=O)NC(=O)[C@H](CCCNC(=N)N)NC(=O)[C@H](CCCNC(=N)N)NC(=O)[C@H](CCCCN)NC(=O)[C@H](CCCCN)NC(=O)[C@@H](N)CCCNC(=N)N)C(=O)NCC(=O)N[C@@H](CO)C(=O)N[C@@H](CCCCN)C(=O)N[C@@H](CC(=O)O)C(=O)N[C@@H](Cc1c[nH]c2ccccc12)C(=O)N[C@@H](CCCNC(=N)N)C(=O)N[C@@H](CO)C(=O)N[C@@H](Cc1ccc(O)cc1)C(=O)N[C@@H](Cc1ccc(O)cc1)C(=O)N[C@@H](CO)C(=O)O
[1]
  remaining at 0.5 h, 200 µM: > 60%
[2]
  Activity: Non-toxic
[3]
  Activity: Non-toxic
[4]
  Activity: < 40%
[5]
  Activity: > 90%
[6]
  Activity: Active
[7]
  permeability: Permeable
[8]
  Activity: Active
[9]
  Activity: Active
[10]
  fold change (FC): 4
[11]
  fold change (FC): 16
[12]
  Activity: Active
[13]
  Activity: Active

## C[C@@H](O)[C@H](NC(=O)[C@H](Cc1ccccc1)NC(=O)[C@H](Cc1ccc(O)cc1)NC(=O)CN(CCCCN)C(=O)[C@H](CCCNC(=N)N)NC(=O)[C@H](CCCNC(=N)N)NC(=O)[C@H](CCCNC(=N)N)NC(=O)[C@H](CCNC(=N)N)NC(=O)[C@H](CCCNC(=N)N)NC(=O)[C@@H](N)CCCNC(=N)N)C(=O)NCC(=O)N[C@@H](CO)C(=O)N[C@@H](CCCCN)C(=O)N[C@@H](CC(=O)O)C(=O)N[C@@H](Cc1c[nH]c2ccccc12)C(=O)N[C@@H](CCCNC(=N)N)C(=O)N[C@@H](CO)C(=O)N[C@@H](Cc1ccc(O)cc1)C(=O)N[C@@H](Cc1ccc(O)cc1)C(=O)N[C@@H](CO)C(=O)O
[1]
  remaining at 0.5 h, 200 µM: > 60%
[14]
  viability at 24 h, 100 µM: ~50%
[2]
  Activity: Non-toxic
[3]
  Activity: Non-toxic
[6]
  Activity: Active
[7]
  permeability: Permeable
[8]
  Activity: Active
[9]
  Activity: Active
[15]
  Activity: Dose-dependent-effect
[12]
  Activity: Active

## C[C@@H](O)[C@H](NC(=O)[C@H](Cc1ccccc1)NC(=O)[C@H](Cc1ccc(O)cc1)NC(=O)[C@@H](N)CCCCN)C(=O)NCC(=O)N[C@@H](CO)C(=O)N[C@@H](CCCCN)C(=O)N[C@@H](CC(=O)O)C(=O)N[C@@H](Cc1c[nH]c2ccccc12)C(=O)N(C)[C@@H](CCCNC(=N)N)C(=O)N(C)[C@@H](CO)C(=O)N[C@@H](Cc1ccc(O)cc1)C(=O)N[C@@H](Cc1ccc(O)cc1)C(=O)N[C@@H](CO)C(=O)O (H-KYFTGSKDW[NMeR][NMeS]YYS-OH)
[16]
  Activity: Active
[17]
  Activity: Active; Lower Capacity Of Activation Is Observed
[18]
  Activity: Active
[19]
  Activity: inactive
[20]
  Activity: Moderate_effect
[21]
  Activity: Active
